According to ChEMBL document CHEMBL4145441, “Discovery of N-(5-((5-chloro-4-((2-(isopropylsulfonyl)phenyl)amino)pyrimidin-2-yl)amino)-4-methoxy-2-(4-methyl-1,4-diazepan-1-yl)phenyl)acrylamide (CHMFL-ALK/EGFR-050) as a potent ALK/EGFR dual kinase inhibitor capable of overcoming a variety of ALK/EGFR associated drug resistant mutants in NSCLC” (Eur J Med Chem, 2017):
Activity calls are given as the source filed them. No cut-off for these calls is given here.

Tests used:
[1] = system: NCI-H1975; experiment: Growth inhibition of human NCI-H1975 cells after 72 hrs by CellTiter-Glo assay; format: functional; details: NCI-H1975, 72 h
How it was run: (§1)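 Antiproliferative GI50 against H1975 and H3122 cells; each GI50 value obtained from triplicate testing.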

[2] = biological target: ALK tyrosine kinase receptor (Homo sapiens, UniProt Q9UM73, F1174L); experiment: Inhibition of recombinant human N-terminal GST/His6-fused ALK F1174L mutant expressed in Sf9 insect cells using Tyr 1 peptide as substrate after 1 hr by Z-LYTE assay
[3] = Antiproliferative activity against mouse BAF3 cells after 72 hrs by CellTiter-Glo assay; format: cell-based
[4] = system: Epidermal growth factor receptor (Homo sapiens), P00533 [T790M]; experiment: Inhibition of TEL-fused EGFR T790M mutant (unknown origin) expressed in mouse BAF3 cells assessed as decrease in cell proliferation after 72 hrs by CellTiter-Glo assay; format: cell-based
[5] = system: NCI-H1975; experiment: Cell cycle arrest in human NCI-H1975 cells assessed as accumulation at G0/G1 phase at 0.03 to 1 uM after 24 hrs by propidium iodide/RNase staining-based flow cytometry; format: functional
[6] = system: NCI-H1975; experiment: Antiproliferative activity against human NCI-H1975 cells harboring EGFR L858R/T790M mutant after 72 hrs by CellTiter-Glo assay; format: functional; details: NCI-H1975, 72 h; how it was run: as §1
[7] = system: A549; experiment: Antiproliferative activity against human A549 cells harboring wild-type EGFR after 72 hrs by CellTiter-Glo assay; format: functional; details: A549, 72 h
[8] = system: NCI-H1355; experiment: Antiproliferative activity against human NCI-H1355 cells harboring wild-type EGFR after 72 hrs by CellTiter-Glo assay; format: functional; details: NCI-H1355, 72 h
[9] = AUC (0 to infinity) in Sprague-Dawley rat at 1 mg/kg, iv; format: ADME, organism-based; set-up: dose 1 mg/kg, route intravenous, time infinity; details: in vivo
How it was run: (§2)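 Rats dosed once intravenously at 1 mg/kg or orally at 10 mg/kg. Plasma exposure parameters derived: AUC0-t, AUC0-∞, MRT(0-t), Cmax, Tmax, T1/2 and oral bioavailability (F%). Values reported as mean ± spread.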

[10] = MRT (0 to t) in Sprague-Dawley rat at 1 mg/kg, iv; format: ADME, organism-based; details: in vivo
How it was run: (§3)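 Pharmacokinetics in rats given a single dose either intravenously at 1 mg/kg or orally at 10 mg/kg. Plasma parameters derived include AUC0-t, AUC0-∞, MRT(0-t), Cmax, Tmax, T1/2 and oral F (%).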

[11] = Cmax in Sprague-Dawley rat at 1 mg/kg, iv; format: ADME, organism-based; set-up: dose 1 mg/kg, route intravenous; details: in vivo; how it was run: as §2
[12] = AUC (0 to infinity) in Sprague-Dawley rat at 10 mg/kg, po; format: ADME, organism-based; set-up: dose 10 mg/kg, route oral, time infinity; details: in vivo; how it was run: as §2
[13] = MRT (0 to t) in Sprague-Dawley rat at 10 mg/kg, po; format: ADME, organism-based; details: in vivo; how it was run: as §3
[14] = Cmax in Sprague-Dawley rat at 10 mg/kg, po; format: ADME, organism-based; set-up: dose 10 mg/kg, route oral; details: in vivo; how it was run: as §2
[15] = biological target: T1, Epidermal growth factor receptor (Homo sapiens, UniProt P00533); experiment: Inhibition of EGFR in human A549 cells assessed as reduction in EGF-induced STAT3 phosphorylation at Tyr705 residue up to 3 uM after 4 hrs by immunoblotting method; format: cell-based
[16] = biological target: T1, Epidermal growth factor receptor; experiment: Inhibition of EGFR in human A549 cells assessed as reduction in EGF-induced AKT phosphorylation at Ser473 residue up to 3 uM after 4 hrs by immunoblotting method; format: cell-based
[17] = biological target: T2, ALK tyrosine kinase receptor (Homo sapiens, UniProt Q9UM73); experiment: Inhibition of ALK in human NCI-H3122 cells harboring EML4-fused ALK assessed as reduction in ALK-induced ERK phosphorylation at Thr202/Tyr204 residues up to 3 uM after 2 hrs by immunoblot method; format: cell-based
[18] = system: PC-9; experiment: Cell cycle arrest in human PC9 cells assessed as accumulation at G0/G1 phase at 0.03 to 1 uM after 24 hrs by propidium iodide/RNase staining-based flow cytometry; format: functional
[19] = system: NCI-H3122; experiment: Cell cycle arrest in human NCI-H3122 cells assessed as accumulation at G0/G1 phase at 0.03 to 0.3 uM after 24 hrs by propidium iodide/RNase staining-based flow cytometry; format: functional
[20] = system: NCI-H1975; experiment: Induction of apoptosis in human NCI-H1975 cells assessed as increase in cleaved PARP expression level at 300 nM to 1 uM after 24 hrs by Western blot method; format: functional, cell-based
[21] = system: PC-9; experiment: Induction of apoptosis in human PC9 cells assessed as increase in cleaved caspase-3 expression level at 300 nM to 1 uM after 24 hrs by Western blot method; format: functional, cell-based
[22] = system: NCI-H3122; experiment: Induction of apoptosis in human NCI-H3122 cells assessed as increase in cleaved PARP expression level at 300 nM after 24 hrs by Western blot method; format: functional, cell-based
[23] = system: NCI-H3122; experiment: Antitumor activity against human NCI-H3122 cells xenografted in po dosed nu/nu mouse assessed as tumor growth inhibition administered for 28 days; format: functional, organism-based
[24] = species: Homo sapiens; experiment: Selectivity index, ratio of IC50 for recombinant human GST-tagged EGFR L858R mutant to IC50 for recombinant human GST-tagged EGFR L858R/T790M mutant
[25] = biological target: T2, ALK tyrosine kinase receptor
[26] = system: ALK tyrosine kinase receptor (Homo sapiens), Q9UM73 [C1156Y]
[27] = system: ALK tyrosine kinase receptor (Homo sapiens), Q9UM73 [G1202R]
[28] = system: NCI-H1975; experiment: Antitumor activity against human NCI-H1975 cells xenografted in nu/nu mouse assessed as tumor growth inhibition at 40 mg/kg, po qd administered for 21 days; details: 504 h, read-out: TGI

T1 sequence (P00533 whole entry): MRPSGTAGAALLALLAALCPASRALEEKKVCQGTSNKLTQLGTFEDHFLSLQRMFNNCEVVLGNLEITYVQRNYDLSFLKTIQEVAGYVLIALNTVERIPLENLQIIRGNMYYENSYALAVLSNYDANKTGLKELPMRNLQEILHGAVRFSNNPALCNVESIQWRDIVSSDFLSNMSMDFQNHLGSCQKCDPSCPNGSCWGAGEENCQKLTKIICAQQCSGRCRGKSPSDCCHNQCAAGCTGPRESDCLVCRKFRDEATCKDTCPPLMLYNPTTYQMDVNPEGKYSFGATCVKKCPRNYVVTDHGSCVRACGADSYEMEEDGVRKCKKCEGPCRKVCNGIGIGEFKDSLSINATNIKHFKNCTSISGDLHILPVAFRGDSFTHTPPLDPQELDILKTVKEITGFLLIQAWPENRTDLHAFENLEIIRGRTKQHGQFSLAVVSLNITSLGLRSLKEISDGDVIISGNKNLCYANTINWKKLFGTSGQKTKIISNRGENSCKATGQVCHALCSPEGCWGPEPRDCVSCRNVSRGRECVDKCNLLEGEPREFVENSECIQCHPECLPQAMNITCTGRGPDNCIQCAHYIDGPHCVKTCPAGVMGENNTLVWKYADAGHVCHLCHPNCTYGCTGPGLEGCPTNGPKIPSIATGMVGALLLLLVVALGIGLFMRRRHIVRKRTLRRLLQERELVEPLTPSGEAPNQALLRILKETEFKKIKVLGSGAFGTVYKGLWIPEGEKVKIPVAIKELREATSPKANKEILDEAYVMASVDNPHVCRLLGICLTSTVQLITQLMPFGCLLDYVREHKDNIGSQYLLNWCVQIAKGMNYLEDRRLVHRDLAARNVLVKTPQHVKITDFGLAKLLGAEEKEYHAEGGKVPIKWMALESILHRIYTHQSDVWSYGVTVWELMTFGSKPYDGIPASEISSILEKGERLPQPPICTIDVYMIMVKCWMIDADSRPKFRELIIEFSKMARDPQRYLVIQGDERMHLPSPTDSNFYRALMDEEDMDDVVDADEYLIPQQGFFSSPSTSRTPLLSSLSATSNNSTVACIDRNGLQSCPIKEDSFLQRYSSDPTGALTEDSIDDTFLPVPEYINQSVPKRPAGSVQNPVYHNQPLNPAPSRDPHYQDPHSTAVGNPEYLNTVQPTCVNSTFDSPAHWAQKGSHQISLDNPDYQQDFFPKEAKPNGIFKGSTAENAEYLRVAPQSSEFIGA
T2 sequence (Q9UM73 19-1620 limits assumed): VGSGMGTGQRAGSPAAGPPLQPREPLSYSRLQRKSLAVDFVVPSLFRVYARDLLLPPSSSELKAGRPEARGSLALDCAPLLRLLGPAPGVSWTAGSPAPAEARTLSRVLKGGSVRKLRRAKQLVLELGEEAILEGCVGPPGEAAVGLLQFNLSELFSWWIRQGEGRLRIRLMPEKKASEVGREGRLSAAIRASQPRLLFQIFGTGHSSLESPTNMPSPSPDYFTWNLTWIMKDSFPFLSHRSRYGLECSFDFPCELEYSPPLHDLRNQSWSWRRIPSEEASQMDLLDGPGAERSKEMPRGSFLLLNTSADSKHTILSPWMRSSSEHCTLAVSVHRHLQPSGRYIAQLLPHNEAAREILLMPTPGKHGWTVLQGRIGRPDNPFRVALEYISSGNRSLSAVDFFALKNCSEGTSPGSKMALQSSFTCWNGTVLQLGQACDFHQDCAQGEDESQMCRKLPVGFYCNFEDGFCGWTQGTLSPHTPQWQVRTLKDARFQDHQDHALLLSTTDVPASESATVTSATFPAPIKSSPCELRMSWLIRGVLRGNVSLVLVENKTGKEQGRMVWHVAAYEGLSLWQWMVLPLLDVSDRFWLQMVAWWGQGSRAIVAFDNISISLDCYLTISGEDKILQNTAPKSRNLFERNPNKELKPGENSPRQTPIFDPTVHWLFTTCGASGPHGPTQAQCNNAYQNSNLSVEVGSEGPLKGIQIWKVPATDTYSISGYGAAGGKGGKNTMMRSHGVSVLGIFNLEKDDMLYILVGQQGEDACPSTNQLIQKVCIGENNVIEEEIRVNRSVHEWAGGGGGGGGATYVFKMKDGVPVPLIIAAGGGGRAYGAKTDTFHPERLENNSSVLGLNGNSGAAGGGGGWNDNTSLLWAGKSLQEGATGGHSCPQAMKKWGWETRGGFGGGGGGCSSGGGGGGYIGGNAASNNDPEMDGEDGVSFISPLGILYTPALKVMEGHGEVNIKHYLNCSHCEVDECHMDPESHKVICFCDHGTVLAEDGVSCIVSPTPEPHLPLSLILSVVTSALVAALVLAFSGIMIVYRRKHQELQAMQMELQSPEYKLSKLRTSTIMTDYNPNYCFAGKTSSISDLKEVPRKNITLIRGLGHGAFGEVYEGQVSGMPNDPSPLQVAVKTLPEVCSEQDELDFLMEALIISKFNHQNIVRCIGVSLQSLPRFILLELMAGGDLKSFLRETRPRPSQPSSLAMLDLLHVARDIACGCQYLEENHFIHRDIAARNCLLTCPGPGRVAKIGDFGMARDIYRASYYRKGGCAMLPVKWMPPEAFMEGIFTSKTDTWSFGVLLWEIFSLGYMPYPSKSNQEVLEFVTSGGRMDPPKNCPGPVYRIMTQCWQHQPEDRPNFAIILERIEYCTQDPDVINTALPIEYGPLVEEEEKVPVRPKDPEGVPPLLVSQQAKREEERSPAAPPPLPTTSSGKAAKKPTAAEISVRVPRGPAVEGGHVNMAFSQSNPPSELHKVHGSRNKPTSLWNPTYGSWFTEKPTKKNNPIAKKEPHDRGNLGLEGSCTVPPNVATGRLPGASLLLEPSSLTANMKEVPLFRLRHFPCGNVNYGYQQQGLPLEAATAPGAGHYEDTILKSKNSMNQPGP
ALK tyrosine kinase receptor (Homo sapiens, UniProt Q9UM73, F1174L), sequence (Q9UM73 19-1620 F1174L limits assumed): as the sequence (Q9UM73 19-1620 limits assumed) above, with F1156L counted along it
ALK tyrosine kinase receptor (Homo sapiens), Q9UM73 [C1156Y], sequence (Q9UM73 whole entry C1156Y, looked up): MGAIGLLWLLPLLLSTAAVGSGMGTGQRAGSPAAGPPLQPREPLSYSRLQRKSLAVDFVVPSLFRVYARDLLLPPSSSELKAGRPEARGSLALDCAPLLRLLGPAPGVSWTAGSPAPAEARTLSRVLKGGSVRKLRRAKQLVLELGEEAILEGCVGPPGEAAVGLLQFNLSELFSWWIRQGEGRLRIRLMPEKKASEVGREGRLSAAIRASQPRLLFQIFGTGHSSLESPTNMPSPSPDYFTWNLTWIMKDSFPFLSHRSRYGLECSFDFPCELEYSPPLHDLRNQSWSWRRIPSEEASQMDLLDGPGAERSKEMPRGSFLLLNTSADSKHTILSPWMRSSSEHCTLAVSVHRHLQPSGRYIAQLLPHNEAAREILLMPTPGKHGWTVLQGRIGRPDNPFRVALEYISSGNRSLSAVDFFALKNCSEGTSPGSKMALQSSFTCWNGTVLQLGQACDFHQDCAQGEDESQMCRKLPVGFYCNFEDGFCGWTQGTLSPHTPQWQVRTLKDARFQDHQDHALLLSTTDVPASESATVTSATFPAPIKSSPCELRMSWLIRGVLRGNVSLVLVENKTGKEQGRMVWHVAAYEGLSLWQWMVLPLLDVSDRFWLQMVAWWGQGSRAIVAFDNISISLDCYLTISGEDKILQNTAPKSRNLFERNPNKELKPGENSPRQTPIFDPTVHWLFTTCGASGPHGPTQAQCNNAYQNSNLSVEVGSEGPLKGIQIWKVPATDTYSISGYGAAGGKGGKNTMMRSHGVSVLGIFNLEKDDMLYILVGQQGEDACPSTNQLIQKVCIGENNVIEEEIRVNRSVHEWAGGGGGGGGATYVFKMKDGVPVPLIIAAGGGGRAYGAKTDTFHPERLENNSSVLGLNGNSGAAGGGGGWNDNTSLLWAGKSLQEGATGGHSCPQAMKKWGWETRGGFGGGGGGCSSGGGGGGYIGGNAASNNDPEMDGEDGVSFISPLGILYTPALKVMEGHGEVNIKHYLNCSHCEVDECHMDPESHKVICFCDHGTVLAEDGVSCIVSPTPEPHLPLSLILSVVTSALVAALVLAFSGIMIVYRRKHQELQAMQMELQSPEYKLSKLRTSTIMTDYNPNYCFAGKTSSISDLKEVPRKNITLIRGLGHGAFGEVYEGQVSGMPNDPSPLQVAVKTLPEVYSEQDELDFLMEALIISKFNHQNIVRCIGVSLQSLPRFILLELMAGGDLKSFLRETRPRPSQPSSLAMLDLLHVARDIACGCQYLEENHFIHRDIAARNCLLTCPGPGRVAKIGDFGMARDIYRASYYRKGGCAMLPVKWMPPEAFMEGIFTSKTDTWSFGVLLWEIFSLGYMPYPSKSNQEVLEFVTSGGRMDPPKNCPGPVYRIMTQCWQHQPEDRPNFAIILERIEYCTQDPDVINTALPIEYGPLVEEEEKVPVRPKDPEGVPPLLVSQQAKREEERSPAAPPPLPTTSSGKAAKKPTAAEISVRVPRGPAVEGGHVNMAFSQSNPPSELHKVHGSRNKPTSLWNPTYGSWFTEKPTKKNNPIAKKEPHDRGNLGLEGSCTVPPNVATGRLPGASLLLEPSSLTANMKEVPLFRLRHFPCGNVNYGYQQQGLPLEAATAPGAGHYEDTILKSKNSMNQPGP
ALK tyrosine kinase receptor (Homo sapiens), Q9UM73 [G1202R], sequence (Q9UM73 whole entry G1202R): as the sequence (Q9UM73 whole entry C1156Y, looked up) above, with Y1156C, G1202R counted along it

**Q.** Which GI50 [1] does the source give for `C=CC(=O)Nc1cc(Nc2ncc(Cl)c(Nc3ccccc3S(=O)(=O)C(C)C)n2)c(OC)cc1N1CCCN(C)CC1` here?
**A.** The GI50 was 15 nM.

**Q.** What about the IC50 [2] of the same compound?
**A.** The IC50 was 0.92 nM.

**Q.** And the GI50 at 72 h [3]?
**A.** The GI50 at 72 h was 1200 nM.

**Q.** And the GI50 [4]?
**A.** The GI50 was 8 nM.

**Q.** And the Activity [5]?
**A.** The Activity was “Active”.

**Q.** What about the GI50 [6] of the same compound?
**A.** The GI50 was 15 nM.

**Q.** What about the GI50 [7] of the same compound?
**A.** The GI50 was 5600 nM.

**Q.** What about the GI50 [8] of the same compound?
**A.** The GI50 was 1400 nM.

**Q.** And the AUC(0-inf) [9]?
**A.** Its AUC(0-inf) is 720 ng·h/mL.

**Q.** What about the MRT last [10] of the same compound?
**A.** Its MRT last is 0.947 h.

**Q.** And the Cmax [11]?
**A.** The Cmax was 1490 ng/mL.

**Q.** And the AUC(0-inf) [12]?
**A.** The AUC(0-inf) was 1300 ng·h/mL.

**Q.** What about the MRT last [13] of the same compound?
**A.** Its MRT last is 4.12 h.

**Q.** What about the Cmax [14] of the same compound?
**A.** Its Cmax is 283 ng/mL.

**Q.** And the inhibition [15]?
**A.** Its inhibition is “inactive”.

**Q.** What about the inhibition [16] of the same compound?
**A.** Its inhibition is “inactive”.

**Q.** What about the inhibition [17] of the same compound?
**A.** Its inhibition is “Active”.

**Q.** And the Activity [18]?
**A.** Its Activity is “Active”.

**Q.** What about the Activity [19] of the same compound?
**A.** Its Activity is “Active”.

**Q.** And the Activity [20]?
**A.** Its Activity is “Active”.

**Q.** What about the Activity [21] of the same compound?
**A.** Its Activity is “Active”.

**Q.** What about the Activity [22] of the same compound?
**A.** Its Activity is “Active”.

**Q.** And the TGI [23]?
**A.** Its TGI is “Dose-dependent effect”.

**Q.** And the Ratio IC50 [24]?
**A.** Its Ratio IC50 is 20 to 30.

**Q.** And the GI50 [25]?
**A.** The GI50 was 1 nM.

**Q.** What about the GI50 [26] of the same compound?
**A.** The GI50 was 6.9 nM.

**Q.** What about the GI50 [27] of the same compound?
**A.** The GI50 was 460 nM.

**Q.** And the inhibition in vivo at 40 mg/kg [28]?
**A.** The inhibition in vivo at 40 mg/kg was 99%.
